N-glyco inh – N-linked glycosylation inhibition. reporter increase, % at 12.5 µM. 360,000 tested, 0.23% active. AID 588692. D54 ERlucT glycosylation luciferase reporter, 24 h; percent of 100 nM tunicamycin response;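 active means mean luciferase reporter signal, scaled so untreated is 0 and the glycosylation-blocking control 100, at or above a set limit in every replicate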;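 further: luciferase carries N-glycosylation sites so blocking glycosylation raises the light; 0% = median of neutral control wells and 100% = median of 100 nM tunicamycin wells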
CaV13 ICDI inh – Primary screen for inhibitors of IQ motif and Ca2+-dependent inactivation inhibitor domain binding in CACNA1D, Förster resonance energy transfer in living cells, …. HEK cells, CFP/YFP FRET ICDI-IQ, plate reader, 10 min; percent FRET-ratio fall versus neutral wells. inhibition, % at 12.3 µM. 340,000 tested, 0.098% active. AID 743397;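 active means mean replicate inhibition of at least 30% and at least 1% of replicates passing that level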;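 further: 0% = median of the neutral control wells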
PfHsp90 set2 – growth inhibition of yeast expressing Plasmodium Hsp90; 310,000 tested, 0.32% active; inhibition, % at 9.4 µM; AID 504621; S. cerevisiae expressing PfHsp90, BacTiter-Glo ATP, 48 h; yeast lacking PDR1 and PDR3 efflux regulators;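 active means every replicate shows inhibition above about 80%, whatever the replicate mean, limit read from the data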;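 further: 0% = DMSO neutral controls and 100% = 20 µM radicicol positive controls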
PvdQ acylase – P. aeruginosa PvdQ acylase inhibition; purified PvdQ acylase, fluorescence plate reader; inhibition, % at 10 µM; 340,000 tested, 0.063% active; AID 488965; in the data active means inhibition above about 30%, passing the limit was not always enough;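 further: 0% = vehicle neutral wells and 100% = reference inhibitor wells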
T cruzi repl – T. cruzi replication inhibition; inhibition, % (no concentration beside the values); T. cruzi beta-gal in NIH3T3, luminescence, 90 h; 300,000 tested, 1.4% active;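 active means mean inhibition across valid replicates above about 55%, limit read from the data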;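 further: signal also drops with host cell toxicity which is not excluded here; 0% = plate median of DMSO wells and 100% = zero luminescence signal; higher percent means less beta-gal luminescence so fewer parasites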
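System: mouse NIH/3T3 fibroblasts infected with β-gal-expressing T. cruzi Tulahuen C4 / Input: NIH/3T3 cells, 5,000 per well / Buffer or medium: Low-serum DMEM with 2% FBS / Probe or stimulus: 5000 reporter trypomastigotes per well / Schedule: ≥90 h infection period, 3 h prior cell attachment / Measured by: GalScreen luminescence, 60 min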
HSF1 activator – increases HSF-1 driven luciferase reporter signal. NIH3T3-HGL HSF-1 luciferase reporter, MG132, 8 h; 100% = twice DMSO control signal. activation, % at 9 µM. 300,000 tested, 1.7% active. AID 504408;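 active means mean replicate activation of at least 50% with a set share of replicates each reaching 50%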;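 further: 0% = median of the neutral control wells and 100% = twice that signal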
* marks the source's active call; other numbers are inactive results. Rows were chosen to be rich in hits. Some 3% of all compounds tested hit in one or more screens of this group.

For CC(CCc1ccccc1)NC(=O)c1ccc(NC(=O)c2cccc(Br)c2)cc1 (stereo not given) the results were N-glyco inh -3.5, CaV13 ICDI inh -2.0, PfHsp90 set2 1.7, PvdQ acylase -6.8, T cruzi repl 70.4* and HSF1 activator 31.7.
CCOC(=O)N(C)[C@H]1C[C@H]2c3[nH]c4c(-c5ccccc5)cccc4c3CCN2C(=O)[C@H]1[C@H](C)O was read as CaV13 ICDI inh -3.9.
For Cc1cc(C)c2c(N)c(C(=O)c3ccccc3Cl)sc2n1 the results were N-glyco inh -4.5, CaV13 ICDI inh -4.6, PfHsp90 set2 -6.1, PvdQ acylase -4.7, T cruzi repl 56.4* and HSF1 activator 4.9.
For Nc1[nH]c(C(=O)c2ccccc2)c(-c2ccc3ccccc3c2)c1C(=O)NCc1cccc2ccccc12 the results were CaV13 ICDI inh -5.1.
For O=C(Nc1ccc(Cl)c(Cl)c1)N(Cc1cccnc1)Cc1ccco1 the results were N-glyco inh 3.9, CaV13 ICDI inh -4.3, PfHsp90 set2 8.1, PvdQ acylase -6.9, T cruzi repl 55.7* and HSF1 activator 8.3.
For COc1cc(CNCCCN2CCOCC2)cc(Br)c1OCc1ccc(Cl)cc1 the results were N-glyco inh -13.7, CaV13 ICDI inh -5.1, PfHsp90 set2 -2.8, PvdQ acylase -16.5, T cruzi repl 59.2* and HSF1 activator -9.2.
For C[C@@H]1NS(=O)(=O)c2cccc(Cl)c2O[C@@H]1c1ccccc1 the results were CaV13 ICDI inh -7.2.
For CCn1c(SCc2nc3ccccc3s2)nc2cc(S(=O)(=O)N3CCOCC3)ccc21 the results were N-glyco inh -0.5, CaV13 ICDI inh -4.7, PfHsp90 set2 -2.7, PvdQ acylase 2.6, T cruzi repl 26.1 and HSF1 activator 69.3*.
Cc1occc1C(=O)O/N=C(\N)c1ccc(Cl)cc1 was read as N-glyco inh 1.7, CaV13 ICDI inh -0.4, PfHsp90 set2 -14.1, PvdQ acylase -31.0, T cruzi repl 9.9 and HSF1 activator 57.6*.
FC(F)(F)c1nnc2ccc(N3CCCCC3)nn12 was read as N-glyco inh 1.6, CaV13 ICDI inh -20.8, T cruzi repl -5.7 and HSF1 activator 16.8.
`O=C(NCCCn1ccnc1)/C(=C/c1ccco1)NC(=O)c1ccccc1` gave N-glyco inh 2.6, PfHsp90 set2 65.4, PvdQ acylase -16.6, T cruzi repl -1.8 and HSF1 activator 61.5*.
For COc1cc(N(C)C)ccc1C=c1c2ccccc2n2c1cc(-c1ccccc1)[n+]2C the results were N-glyco inh 8.6, CaV13 ICDI inh -9.3, PfHsp90 set2 104.1* and PvdQ acylase -15.6.
Screening O=C(NCc1cccs1)C1Cc2c(-c3ccc(Cl)cc3)ccnc2O1 (stereo not given) returned N-glyco inh 20.6 and CaV13 ICDI inh -5.7.
Screening CN(C)S(=O)(=O)c1cccc(NC(=O)COc2ccccc2C(=O)NCc2ccccc2)c1 returned N-glyco inh -1.1, CaV13 ICDI inh -5.0 and PvdQ acylase -14.5.
Screening CC(C)Cc1ccc(CN2CCC(n3nccc3NC(=O)C3CCCC3)CC2)cc1 returned N-glyco inh -2.1, PfHsp90 set2 3.4, PvdQ acylase -15.8, T cruzi repl 59.0* and HSF1 activator 2.4.
O=C(c1ccco1)N1CCN(Cc2cc(=O)oc3cc(O)ccc23)CC1 was read as N-glyco inh -3.5, CaV13 ICDI inh -4.1, PfHsp90 set2 15.3 and PvdQ acylase -2.6.
For O=C(NCCN1CCC(n2c(=O)[nH]c3ccccc32)CC1)c1cccc(Cl)c1 the results were CaV13 ICDI inh -5.6.
Screening Cc1cc(C)c2cc(CN(CC3CCCO3)S(=O)(=O)c3ccc4c(c3)OCCO4)c(=O)[nH]c2c1 (stereo not given) returned N-glyco inh -3.3, CaV13 ICDI inh -7.8, PfHsp90 set2 -5.2, PvdQ acylase -26.1, T cruzi repl 24.3 and HSF1 activator 61.8*.
For CC(C)C[C@@H]1COc2cccc(N3CCC[C@H]3CO)c2S(=O)(=O)N1 the results were CaV13 ICDI inh -8.1.
CC(C)C[C@H]1COc2cc(NCc3ccc(Cl)c(Cl)c3)ccc2S(=O)(=O)N1 was read as CaV13 ICDI inh -5.3.
For Cc1cccc(N2CCN(c3cccc(C)c3)C2c2cccnc2)c1 the results were N-glyco inh -1.4, CaV13 ICDI inh -5.0, PfHsp90 set2 13.0, PvdQ acylase 3.3, T cruzi repl 65.5* and HSF1 activator 67.1*.
`CN1CCN(CCCOc2ccc(-c3ccccc3)cc2)CC1` gave N-glyco inh -6.9, CaV13 ICDI inh -2.3, PfHsp90 set2 25.4, PvdQ acylase -4.0, T cruzi repl 56.0* and HSF1 activator 20.9.
`Cc1ccc(S(=O)(=O)NCC2CCN(C(=O)C(=O)c3cc4ccccc4o3)CC2)cc1` gave CaV13 ICDI inh -9.0.
`O=C(CSc1nnc2c(Cl)cc(C(F)(F)F)cn12)NCc1ccc(F)cc1` gave N-glyco inh 2.2, CaV13 ICDI inh -2.4, PfHsp90 set2 -3.7, PvdQ acylase -6.8, T cruzi repl -6.2 and HSF1 activator 19.7.
N/C(=N\OC(=O)COc1cc(Cl)c(Cl)cc1Cl)c1ccccn1 was read as N-glyco inh 0.8, CaV13 ICDI inh 4.5, PfHsp90 set2 -13.0, PvdQ acylase -7.6, T cruzi repl 29.3 and HSF1 activator 93.0*.
NC(=S)N/N=C/c1ccc(-c2cc(Cl)c(Cl)cc2Cl)o1 was read as N-glyco inh -1.4, CaV13 ICDI inh -3.7, PfHsp90 set2 -77.2, PvdQ acylase -14.0, T cruzi repl 63.9* and HSF1 activator 13.9.
CCOC(=O)c1c(C)[nH]c(-c2csc(N)n2)c1C was read as N-glyco inh 27.4*, CaV13 ICDI inh 2.5, PfHsp90 set2 -24.3 and PvdQ acylase -9.2.
`C#CC(c1ccccc1)(c1ccccc1)n1ccnc1` gave N-glyco inh -2.8 and CaV13 ICDI inh -6.5.
For CCN(CC)S(=O)(=O)c1ccc(N2CC(C(=O)NCc3ccco3)CC2=O)cc1 (stereo not given) the results were N-glyco inh 1.8 and CaV13 ICDI inh -3.9.
For CCCCN1Cc2cc(C(=O)c3cc(OC)ccc3O)cnc2NC1=O the results were N-glyco inh -0.2, CaV13 ICDI inh -4.0, PfHsp90 set2 -6.6, PvdQ acylase -3.1, T cruzi repl 0.6 and HSF1 activator 26.0.
For COc1cc(/C=C(/C#N)C(=O)Nc2ccccc2)c(Br)cc1OCc1ccc(C(=O)O)cc1 the results were N-glyco inh 1.8, CaV13 ICDI inh -3.6, PfHsp90 set2 -32.0, PvdQ acylase 5.2, T cruzi repl -7.8 and HSF1 activator 49.4.
